In test [1] the test system is Nakaseomyces glabratus. Description: Antifungal minimum inhibitory concentration of compound against Candida glabrata; Inactive. It counts as functional, organism-based. In outline: (§1)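 Microbroth dilution assay, modified from a published method, against C. glabrata (fluconazole-resistant strain). MIC values come from duplicate experiments.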
Test [2] has as its system Nakaseomyces glabratus. Description: Minimum inhibitory concentration against Candida glabrata. It counts as functional. In outline: as §1
The subject of test [3] is Nakaseomyces glabratus. Description: Fungicidal versus fungistatic activity of bifunctional sphingolipids against Candida glabrata at a concentration of 6 ug/mL before dilution replating; no growth in media. It counts as functional, organism-based.
Test [4] relates to Nakaseomyces glabratus. Description: Fungicidal versus fungistatic activity of bifunctional sphingolipids against Candida glabrata at a concentration of 10 ug/mL before dilution replating; no growth in media. It counts as functional, organism-based.
For test [5], the system named is Nakaseomyces glabratus. Description: Fungicidal versus fungistatic activity of bifunctional sphingolipids against Candida glabrata at a concentration of 1 ug/mL before dilution replating; no (fungicidal, no growth on plate) growth in media. It counts as functional, organism-based.
Test [6] relates to Nakaseomyces glabratus. Description: Fungicidal versus fungistatic activity of bifunctional sphingolipids against Candida glabrata at a concentration of 0.3 ug/mL before dilution replating; (fungicidal, no growth on plate) no growth in media. It counts as functional, organism-based.
Test [7] has as its system Nakaseomyces glabratus. Description: Fungicidal versus fungistatic activity of bifunctional sphingolipids against Candida glabrata at a concentration of 12 ug/mL before dilution replating; no growth in media. It counts as functional, organism-based.
The test system of test [8] is Nakaseomyces glabratus. Description: Fungicidal versus fungistatic activity of bifunctional sphingolipids against Candida glabrata at a concentration of 3 ug/mL before dilution replating; no growth in media. It counts as functional, organism-based.
The test system of test [9] is Nakaseomyces glabratus. Description: Fungicidal versus fungistatic activity of bifunctional sphingolipids against Candida glabrata at a concentration of 5 ug/mL before dilution replating; no growth in media. It counts as functional, organism-based.
In test [10] the test system is Nakaseomyces glabratus. Description: Fungicidal versus fungistatic activity of bifunctional sphingolipids against Candida glabrata at a concentration of 10 ug/mL before dilution replating; no fungicidal growth on plate. It counts as functional, organism-based.
In test [11] the test system is Nakaseomyces glabratus. Description: Fungicidal versus fungistatic activity of bifunctional sphingolipids against Candida glabrata at a concentration of 0.3 ug/mL before dilution replating; growth in media. It counts as functional, organism-based.
The test system of test [12] is Nakaseomyces glabratus. Description: Fungicidal versus fungistatic activity of bifunctional sphingolipids against Candida glabrata at a concentration of 3 ug/mL before dilution replating; growth in media. It counts as functional, organism-based.
Test [13] relates to Nakaseomyces glabratus. Description: Fungicidal versus fungistatic activity of bifunctional sphingolipids against Candida glabrata at a concentration of 5 ug/mL before dilution replating; growth in media. It counts as functional, organism-based.
For test [14], the system named is Nakaseomyces glabratus. Description: Fungicidal versus fungistatic activity of bifunctional sphingolipids against Candida glabrata at a concentration of 1 ug/mL before dilution replating; growth in media. It counts as functional, organism-based.
The test system of test [15] is Nakaseomyces glabratus. Description: Fungicidal versus fungistatic activity of bifunctional sphingolipids against Candida glabrata at a concentration of 6 ug/mL before dilution replating; no fungistatic growth on plate. It counts as functional, organism-based.
Test [16] deals with Nakaseomyces glabratus. Description: Fungicidal versus fungistatic activity of bifunctional sphingolipids against Candida glabrata at a concentration of 5 ug/mL before dilution replating; no fungistatic growth on plate. It counts as functional, organism-based.
In test [17] the test system is Nakaseomyces glabratus. Description: Fungicidal versus fungistatic activity of bifunctional sphingolipids against Candida glabrata at a concentration of 10 ug/mL before dilution replating; no fungistatic growth on plate. It counts as functional, organism-based.
The subject of test [18] is Nakaseomyces glabratus. Description: Fungicidal versus fungistatic activity of bifunctional sphingolipids against Candida glabrata at a concentration of 6 ug/mL before dilution replating; growth in media. It counts as functional, organism-based.
Test [19] has as its system Nakaseomyces glabratus. Description: Fungicidal versus fungistatic activity of bifunctional sphingolipids against Candida glabrata at a concentration of 12 ug/mL before dilution replating no fungistatic growth on plate. It counts as functional, organism-based.
The test system of test [20] is Nakaseomyces glabratus. Description: Fungistatic activity of bifunctional sphingolipids against Candida glabrata at a concentration of 30 ug/mL before dilution replating; no growth in media. It counts as functional, organism-based.
Test [21] deals with Nakaseomyces glabratus. Description: Fungistatic activity of bifunctional sphingolipids against Candida glabrata at a concentration of 6 ug/mL before dilution replating; growth in media. It counts as functional, organism-based.
For test [22], the system named is Nakaseomyces glabratus. Description: Fungistatic activity of bifunctional sphingolipids against Candida glabrata at a concentration of 3 ug/mL before dilution replating; growth in media. It counts as functional, organism-based.
Test [23] relates to Nakaseomyces glabratus. Description: Fungistatic activity of bifunctional sphingolipids against Candida glabrata at a concentration of 5 ug/mL before dilution replating; growth in media. It counts as functional, organism-based.
Test [24] deals with Nakaseomyces glabratus. Description: Fungistatic activity of bifunctional sphingolipids against Candida glabrata at a concentration of 0.3 ug/mL before dilution replating; growth in media. It counts as functional, organism-based.
Test [25] relates to Nakaseomyces glabratus. Description: Fungistatic activity of bifunctional sphingolipids against Candida glabrata at a concentration of 12 ug/mL before dilution replating; growth in media. It counts as functional, organism-based.
Test [26] relates to Nakaseomyces glabratus. Description: Fungistatic activity of bifunctional sphingolipids against Candida glabrata at a concentration of 1 ug/mL before dilution replating; growth in media. It counts as functional, organism-based.
The test system of test [27] is Nakaseomyces glabratus. Description: Fungistatic activity of bifunctional sphingolipids against Candida glabrata at a concentration of 10 ug/mL before dilution replating; growth in media. It counts as functional, organism-based.
Test [28] deals with Nakaseomyces glabratus. Description: Fungicidal versus fungistatic activity of bifunctional sphingolipids against Candida glabrata at a concentration of 1 ug/mL before dilution replating; no fungistatic growth on plate. It counts as functional, organism-based.
The test system of test [29] is Nakaseomyces glabratus. Description: Fungicidal versus fungistatic activity of bifunctional sphingolipids against Candida glabrata at a concentration of 3 ug/mL before dilution replating; no fungistatic growth on plate. It counts as functional, organism-based.
[30] abbreviates: Nakaseomyces glabratus, read-out: MIC.

Where “and” joins values, the source holds several entries; their conditions need not be identical. Equal entries are not always repeated. Calls of active or inactive are those of the source. No cut-off for these calls is given here. Bounds are passed on as bounds.

`C[N+](C)(C)CCCCCCCCCCCC[N+](C)(C)C.[Cl-].[Cl-]`: the MIC entry in [1] was “inactive”. Further, the MIC in test [2] (setting [30]) was greater than 100 µg/mL.

With `CCC[C@@H](O)[C@H](C)N`, the MIC result in test [1] was “inactive”. Further, the MIC in test [2] (setting [30]) is greater than 100 µg/mL.

With `C[C@@H]1[C@H](O)[C@@H](C)/C=C/C=C/C=C/C=C/C=C/C=C/C=C/[C@H](O[C@@H]2O[C@H](C)[C@@H](O)[C@H](N)[C@@H]2O)C[C@@H]2O[C@](O)(C[C@@H](O)C[C@@H](O)[C@H](O)CC[C@@H](O)C[C@@H](O)CC(=O)O[C@H]1C)C[C@H](O)[C@H]2C(=O)O`, the Activity result in test [3], in test [4], in [5], in test [6], in test [7] and in test [8] was “no growth in media” in each case. Besides, the Activity result in test [9] is “no growth in media”.

Turning to `C[C@@H](N)[C@H](O)CCCCCCCCCCCCCCC(=O)CCCCCCC[C@@H](OC[C@H]1O[C@@H](O)[C@H](O)[C@@H](O)[C@@H]1O)[C@@H](N)CO`, the Activity entry in test [10], in test [11], in [12], in test [13], in test [14] and in test [15] was “growth in media” throughout. In addition, in test [2] (setting [30]), the MIC was 10 µg/mL and 15 µM.

In the case of `C[C@H](NC(=O)c1ccccc1)[C@@H](CCCCCCCCCCCCCCCCCCCC[C@@H](OC(=O)c1ccccc1)[C@H](C)NC(=O)c1ccccc1)OC(=O)c1ccccc1`, the MIC entry in [1] was “inactive”. Besides, the minimal inhibitory concentration (MIC) in test [2] (setting [30]) was greater than 100 µg/mL.

`NCCCCCCN`: the MIC entry in test [1] is “inactive”. For the same molecule, in test [2] (setting [30]), the MIC was greater than 100 µg/mL.

Consider `C[C@@H](N)[C@H](O)CCCCCCCCCCCCCCC(=O)CCCCCCC[C@@H](O)[C@@H](N)CO`, for which the Activity entry in [10], in test [11], in [7], in test [12], in test [14] and in test [16] was “growth in media” in each case. The Activity entry in test [15] is on record as “growth in media”. Also, the MIC in [2] (setting [30]) was 3 µg/mL and 6.2 µM.

For `C[C@H](N)[C@H](O)CCCCCCCCCCCCCCCCCCCC[C@@H](O)[C@H](C)N`, the Activity entry in [11], in test [12], in test [17], in test [13], in test [14] and in test [18] was “growth in media” in each case. For the same molecule, the Activity entry in test [19] was “growth in media”. Further, in test [2] (setting [30]), the minimum inhibitory concentration (MIC) was 10 µg/mL and 24 µM.

Turning to `CCC[C@@H](OC(=O)c1ccccc1)[C@H](COC(=O)c1ccccc1)NC(=O)c1ccccc1`, the MIC entry in test [1] is “inactive”. For the same molecule, the MIC in [2] (setting [30]) was greater than 100 µg/mL.

In the case of Hexadecyl-trimethyl-ammonium bromide, in [2], the MIC is 5 µg/mL and 14 µM.

Take `CCC[C@@H](O)[C@@H](N)CO`: in [1], the MIC entry is “inactive”. The MIC in test [2] (setting [30]) is greater than 100 µg/mL.

For `CCCCCCCCCCCCC/C=C/[C@@H](O)[C@@H](N)CO` [SPHINGOSINE], the NA entry in [20] is “Partially active”. Besides, the outcome in [21], in [22], in test [23], in [24], in test [25] and in [26] was inactive. Besides, the outcome in [27] was inactive. Moreover, the MIC in test [2] (setting [30]) was 30 µg/mL and 100 µM.

For `NCCCCCCCCCCCCN`, the MIC in [2] (setting [30]) is greater than 100 µg/mL.

With `OC(Cn1cncn1)(Cn1cncn1)c1ccc(F)cc1F` [FLUCONAZOLE], the Activity entry in test [3], in [28], in [11], in test [4], in [29] and in test [7] was “growth in media” in each case. In addition, the Activity result in test [9] was “growth in media”. Also, the MIC result is “>=100 ug ml-1” in test [2] and greater than 64 µg/mL in test [2] (setting [30]).

For orientation: MIC means the lowest concentration found to suppress growth.

Values taken from ChEMBL document CHEMBL1134863, “Antifungal activity of bifunctional sphingolipids. Intramolecular synergism within long-chain alpha,omega-bis-aminoalcohols” (2002).
